Assay results reported in ChEMBL document CHEMBL1144839, “Cytotoxic bastadin 24 from the Australian sponge Ianthella quadrangulata” (J Nat Prod, 2008).
≈ marks a conversion by molar mass, not a printed value.

Legend:
[1] = system: HUVEC; experiment: Antiangiogenic activity in HUVEC cells assessed as inhibition of hEGF-induced tubular formation at 1 ug/mL after 24 hrs relative to control; format: functional, Homo sapiens; parameters: scale not given: the % may be the effect or the level left
[2] = Cytotoxicity against human PC3M cells after 4 days by modified propidium iodide monolayer assay; format: functional, cell-based; details: PC-3M, 96 h
In short: (§1)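 Part of a 36-line human tumor cell panel. Proliferation inhibition was measured over a range of concentrations, and an IC50 was derived for each cell line from its concentration–response.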

[3] = Cytotoxicity against human 629L cells after 4 days by modified propidium iodide monolayer assay; format: functional, cell-based; details: 96 h; in short: as §1
[4] = Cytotoxicity against human 393NL cells after 4 days by modified propidium iodide monolayer assay; format: functional, cell-based; details: 96 h; in short: as §1
[5] = system: HCT-116; experiment: Cytotoxicity against human HCT116 cells after 4 days by modified propidium iodide monolayer assay; format: functional, cell-based; details: HCT-116, 96 h; in short: as §1
[6] = Cytotoxicity against human 514L cells after 4 days by modified propidium iodide monolayer assay; format: functional, cell-based; details: 96 h; in short: as §1
[7] = Cytotoxicity against human 529L cells after 4 days by modified propidium iodide monolayer assay; format: functional, cell-based; details: 96 h; in short: as §1
[8] = Cytotoxicity against human 401NL cells after 4 days by modified propidium iodide monolayer assay; format: functional, cell-based; details: 96 h; in short: as §1
[9] = system: MCF7; experiment: Cytotoxicity against human MCF7 cells after 4 days by modified propidium iodide monolayer assay; format: functional, cell-based; details: MCF7, 96 h; in short: as §1
[10] = system: LNCaP; experiment: Cytotoxicity against human LNCAP cells after 4 days by modified propidium iodide monolayer assay; format: functional, cell-based; details: 96 h; in short: as §1
[11] = Cytotoxicity against human 1121L cells after 4 days by modified propidium iodide monolayer assay; format: functional, cell-based; details: 96 h; in short: as §1
[12] = Cytotoxicity against human 498NL cells after 4 days by modified propidium iodide monolayer assay; format: functional, cell-based; details: 96 h; in short: as §1
[13] = Cytotoxicity against human 251L cells after 4 days by modified propidium iodide monolayer assay; format: functional, cell-based; details: 96 h; in short: as §1
[14] = Cytotoxicity against human 1138L cells after 4 days by modified propidium iodide monolayer assay; format: functional, cell-based; details: 96 h; in short: as §1
[15] = Cytotoxicity against human 526L cells after 4 days by modified propidium iodide monolayer assay; format: functional, cell-based; details: 96 h; in short: as §1
[16] = Cytotoxicity against human 394NL cells after 4 days by modified propidium iodide monolayer assay; format: functional, cell-based; details: 96 h; in short: as §1
[17] = system: NCI-H460; experiment: Cytotoxicity against human H460 cells after 4 days by modified propidium iodide monolayer assay; format: functional, cell-based; details: NCI-H460, 96 h; in short: as §1
[18] = Cytotoxicity against human 1752L cells after 4 days by modified propidium iodide monolayer assay; format: functional, cell-based; details: 96 h; in short: as §1
[19] = Cytotoxicity against human 944L cells after 4 days by modified propidium iodide monolayer assay; format: functional, cell-based; details: 96 h; in short: as §1
[20] = system: PANC-1; experiment: Cytotoxicity against human PANC1 cells after 4 days by modified propidium iodide monolayer assay; format: functional, cell-based; details: PANC-1, 96 h; in short: as §1
[21] = Cytotoxicity against human 1657L cells after 4 days by modified propidium iodide monolayer assay; format: functional, cell-based; details: 96 h; in short: as §1
[22] = system: OVCAR-3; experiment: Cytotoxicity against human OVCAR-3 cells after 4 days by modified propidium iodide monolayer assay; format: functional, cell-based; details: OVCAR-3, 96 h; in short: as §1
[23] = Cytotoxicity against human 1218L cells after 4 days by modified propidium iodide monolayer assay; format: functional, cell-based; details: 96 h; in short: as §1
[24] = Cytotoxicity against human 899L cells after 4 days by modified propidium iodide monolayer assay; format: functional, cell-based; details: 96 h; in short: as §1
[25] = system: CWR22R; experiment: Cytotoxicity against human 22RV1 cells after 4 days by modified propidium iodide monolayer assay; format: functional, cell-based; details: 22Rv1, 96 h; in short: as §1
[26] = system: T-24; experiment: Cytotoxicity against human T24 cells after 4 days by modified propidium iodide monolayer assay; format: functional, cell-based; details: T-24, 96 h; in short: as §1
[27] = Cytotoxicity against human 536L cells after 4 days by modified propidium iodide monolayer assay; format: functional, cell-based; details: 96 h; in short: as §1
[28] = Cytotoxicity against human 1619L cells after 4 days by modified propidium iodide monolayer assay; format: functional, cell-based; details: 96 h; in short: as §1
[29] = Cytotoxicity against human 289L cells after 4 days by modified propidium iodide monolayer assay; format: functional, cell-based; details: 96 h; in short: as §1
[30] = Cytotoxicity against human 276L cells after 4 days by modified propidium iodide monolayer assay; format: functional, cell-based; details: 96 h; in short: as §1
[31] = Cytotoxicity against human 486L cells after 4 days by modified propidium iodide monolayer assay; format: functional, cell-based; details: 96 h; in short: as §1
[32] = system: DU-145; experiment: Cytotoxicity against human DU145 cells after 4 days by modified propidium iodide monolayer assay; format: functional, cell-based; details: DU-145, 96 h; in short: as §1
[33] = Cytotoxicity against human 520L cells after 4 days by modified propidium iodide monolayer assay; format: functional, cell-based; details: 96 h; in short: as §1
[34] = system: HT-29; experiment: Cytotoxicity against human HT29 cells after 4 days by modified propidium iodide monolayer assay; format: functional, cell-based; details: HT-29, 96 h; in short: as §1
[35] = Cytotoxicity against human 462NL cells after 4 days by modified propidium iodide monolayer assay; format: functional, cell-based; details: 96 h; in short: as §1
[36] = Cytotoxicity against human 1781L cells after 4 days by modified propidium iodide monolayer assay; format: functional, cell-based; details: 96 h; in short: as §1
[37] = system: SF-268; experiment: Cytotoxicity against human SF268 cells after 4 days by modified propidium iodide monolayer assay; format: functional, cell-based; details: SF-268, 96 h; in short: as §1

O=C1NCCc2cc(Br)c(O)c(c2)Oc2c(Br)cc(cc2Br)[C@H](O)CNC(=O)/C(=N/O)Cc2cc(Br)c(O)c(c2)Oc2ccc(cc2Br)C/C1=N\O [BASTADIN 12]
Activity [1]: 27.6%

O=C1NCCc2cc(Br)c(c(Br)c2)Oc2cc(cc(Br)c2O)CCNC(=O)/C(=N/O)C(O)c2cc(Br)c(c(Br)c2)Oc2cc(cc(Br)c2O)C/C1=N\O (centres undefined) [BASTADIN 24]
IC50 [2]: 1.29 µg/mL (≈ 1.16 µM)
IC70 [2]: 3.03 µg/mL (≈ 2.72 µM)
IC90 [2]: 7.11 µg/mL (≈ 6.38 µM)
IC50 [3]: 0.37 µg/mL (≈ 0.332 µM)
IC70 [3]: 0.63 µg/mL (≈ 0.566 µM)
IC90 [3]: 1.67 µg/mL (≈ 1.5 µM)
IC50 [4]: 2.42 µg/mL (≈ 2.17 µM)
IC70 [4]: 4.38 µg/mL (≈ 3.93 µM)
IC90 [4]: 7.9 µg/mL (≈ 7.09 µM)
IC50 [5]: 3.87 µg/mL (≈ 3.47 µM)
IC70 [5]: 5.71 µg/mL (≈ 5.13 µM)
IC90 [5]: 8.4 µg/mL (≈ 7.54 µM)
IC50 [6]: 1.62 µg/mL (≈ 1.45 µM)
IC70 [6]: 3.64 µg/mL (≈ 3.27 µM)
IC90 [6]: 8.17 µg/mL (≈ 7.33 µM)
IC50 [7]: 1.7 µg/mL (≈ 1.53 µM)
IC70 [7]: 3.61 µg/mL (≈ 3.24 µM)
IC90 [7]: 7.68 µg/mL (≈ 6.89 µM)
IC50 [8]: 0.55 µg/mL (≈ 0.494 µM)
IC70 [8]: 0.87 µg/mL (≈ 0.781 µM)
IC90 [8]: 8.58 µg/mL (≈ 7.7 µM)
IC50 [9]: 1.46 µg/mL (≈ 1.31 µM)
IC70 [9]: 3.37 µg/mL (≈ 3.03 µM)
IC90 [9]: 7.78 µg/mL (≈ 6.98 µM)
IC50 [10]: 2.47 µg/mL (≈ 2.22 µM)
IC70 [10]: 4.59 µg/mL (≈ 4.12 µM)
IC90 [10]: 8.56 µg/mL (≈ 7.68 µM)
IC50 [11]: 1.51 µg/mL (≈ 1.36 µM)
IC70 [11]: 3.43 µg/mL (≈ 3.08 µM)
IC90 [11]: 7.81 µg/mL (≈ 7.01 µM)
IC50 [12]: 2.64 µg/mL (≈ 2.37 µM)
IC70 [12]: 4.6 µg/mL (≈ 4.13 µM)
IC90 [12]: 8.01 µg/mL (≈ 7.19 µM)
IC50 [13]: 2.64 µg/mL (≈ 2.37 µM)
IC70 [13]: 5.42 µg/mL (≈ 4.87 µM)
IC90 [13]: 11.1 µg/mL (≈ 10 µM)
IC50 [14]: 1.4 µg/mL (≈ 1.26 µM)
IC70 [14]: 3.3 µg/mL (≈ 2.96 µM)
IC90 [14]: 7.74 µg/mL (≈ 6.95 µM)
IC50 [15]: 1.22 µg/mL (≈ 1.1 µM)
IC70 [15]: 3.24 µg/mL (≈ 2.91 µM)
IC90 [15]: 8.63 µg/mL (≈ 7.75 µM)
IC50 [16]: 1.5 µg/mL (≈ 1.35 µM)
IC70 [16]: 3.36 µg/mL (≈ 3.02 µM)
IC90 [16]: 7.54 µg/mL (≈ 6.77 µM)
IC50 [17]: 4.31 µg/mL (≈ 3.87 µM)
IC70 [17]: 6.08 µg/mL (≈ 5.46 µM)
IC90 [17]: 8.57 µg/mL (≈ 7.69 µM)
IC50 [18]: 3.81 µg/mL (≈ 3.42 µM)
IC70 [18]: 5.91 µg/mL (≈ 5.31 µM)
IC90 [18]: 9.16 µg/mL (≈ 8.22 µM)
IC50 [19]: 2.28 µg/mL (≈ 2.05 µM)
IC70 [19]: 4.54 µg/mL (≈ 4.08 µM)
IC90 [19]: 9.02 µg/mL (≈ 8.1 µM)
IC50 [20]: 4.23 µg/mL (≈ 3.8 µM)
IC70 [20]: 6.31 µg/mL (≈ 5.66 µM)
IC90 [20]: 9.41 µg/mL (≈ 8.45 µM)
IC50 [21]: 2.18 µg/mL (≈ 1.96 µM)
IC70 [21]: 4.58 µg/mL (≈ 4.11 µM)
IC90 [21]: 9.64 µg/mL (≈ 8.65 µM)
IC50 [22]: 3.66 µg/mL (≈ 3.29 µM)
IC70 [22]: 5.72 µg/mL (≈ 5.13 µM)
IC90 [22]: 8.94 µg/mL (≈ 8.02 µM)
IC50 [23]: 2.56 µg/mL (≈ 2.3 µM)
IC70 [23]: 4.9 µg/mL (≈ 4.4 µM)
IC90 [23]: 9.37 µg/mL (≈ 8.41 µM)
IC50 [24]: 3.79 µg/mL (≈ 3.4 µM)
IC70 [24]: 5.95 µg/mL (≈ 5.34 µM)
IC90 [24]: 9.35 µg/mL (≈ 8.39 µM)
IC50 [25]: 0.46 µg/mL (≈ 0.413 µM)
IC70 [25]: 0.96 µg/mL (≈ 0.862 µM)
IC90 [25]: 5.75 µg/mL (≈ 5.16 µM)
IC50 [26]: 0.79 µg/mL (≈ 0.709 µM)
IC70 [26]: 2.19 µg/mL (≈ 1.97 µM)
IC90 [26]: 6.24 µg/mL (≈ 5.6 µM)
IC50 [27]: 4.19 µg/mL (≈ 3.76 µM)
IC70 [27]: 6.16 µg/mL (≈ 5.53 µM)
IC90 [27]: 9.08 µg/mL (≈ 8.15 µM)
IC50 [28]: 2.77 µg/mL (≈ 2.49 µM)
IC70 [28]: 4.73 µg/mL (≈ 4.25 µM)
IC90 [28]: 8.07 µg/mL (≈ 7.24 µM)
IC50 [29]: 2.68 µg/mL (≈ 2.41 µM)
IC70 [29]: 4.88 µg/mL (≈ 4.38 µM)
IC90 [29]: 8.87 µg/mL (≈ 7.96 µM)
IC50 [30]: 0.59 µg/mL (≈ 0.53 µM)
IC70 [30]: 2.02 µg/mL (≈ 1.81 µM)
IC90 [30]: 14.9 µg/mL (≈ 13.4 µM)
IC50 [31]: 6.08 µg/mL (≈ 5.46 µM)
IC70 [31]: 11.3 µg/mL (≈ 10.2 µM)
IC90 [31]: 21.1 µg/mL (≈ 18.9 µM)
IC50 [32]: 0.96 µg/mL (≈ 0.862 µM)
IC70 [32]: 2.59 µg/mL (≈ 2.32 µM)
IC90 [32]: 7.04 µg/mL (≈ 6.32 µM)
IC50 [33]: 2.6 µg/mL (≈ 2.33 µM)
IC70 [33]: 4.56 µg/mL (≈ 4.09 µM)
IC90 [33]: 7.99 µg/mL (≈ 7.17 µM)
IC50 [34]: 2 µg/mL (≈ 1.8 µM)
IC70 [34]: 3.85 µg/mL (≈ 3.46 µM)
IC90 [34]: 7.44 µg/mL (≈ 6.68 µM)
IC50 [35]: 1.58 µg/mL (≈ 1.42 µM)
IC70 [35]: 3.66 µg/mL (≈ 3.29 µM)
IC90 [35]: 8.46 µg/mL (≈ 7.59 µM)
IC50 [36]: 2.88 µg/mL (≈ 2.59 µM)
IC70 [36]: 4.94 µg/mL (≈ 4.43 µM)
IC90 [36]: 8.5 µg/mL (≈ 7.63 µM)
IC50 [37]: 0.38 µg/mL (≈ 0.341 µM)
IC70 [37]: 0.61 µg/mL (≈ 0.548 µM)
IC90 [37]: 0.96 µg/mL (≈ 0.862 µM)
